Our source for the IC50 and pKa values is ChEMBL document CHEMBL1138842, “Fluorinated phenylcyclopropylamines. 2. Effects of aromatic ring substitution and of absolute configuration on inhibition of microbial tyramine oxidase” (J Med Chem, 2004).

SMILES strings stand for the structures. Where a name gives a salt, the structure may show the parent alone.

Data set [1] is described as follows: Inhibitory concentration against tyramine oxidase of Arthrobacter spp.; Not determined.
Data set [2] in a line: Ionization constant was determined. The format is physicochemical. In outline:
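Determined by pH-metric titration in 0.1 M KNO₃ at 21 °C.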

Data set [3] in a line: Inhibitory concentration against tyramine oxidase of Arthrobacter spp.; Irreversible inhibition.
A short description of data set [4]: Inhibitory concentration against tyramine oxidase of Arthrobacter spp.; Competitive inhibition.
In data set [5] the target is T1, Amine oxidase [flavin-containing] B (Homo sapiens, UniProt P27338).
T1 sequence (P27338 whole entry): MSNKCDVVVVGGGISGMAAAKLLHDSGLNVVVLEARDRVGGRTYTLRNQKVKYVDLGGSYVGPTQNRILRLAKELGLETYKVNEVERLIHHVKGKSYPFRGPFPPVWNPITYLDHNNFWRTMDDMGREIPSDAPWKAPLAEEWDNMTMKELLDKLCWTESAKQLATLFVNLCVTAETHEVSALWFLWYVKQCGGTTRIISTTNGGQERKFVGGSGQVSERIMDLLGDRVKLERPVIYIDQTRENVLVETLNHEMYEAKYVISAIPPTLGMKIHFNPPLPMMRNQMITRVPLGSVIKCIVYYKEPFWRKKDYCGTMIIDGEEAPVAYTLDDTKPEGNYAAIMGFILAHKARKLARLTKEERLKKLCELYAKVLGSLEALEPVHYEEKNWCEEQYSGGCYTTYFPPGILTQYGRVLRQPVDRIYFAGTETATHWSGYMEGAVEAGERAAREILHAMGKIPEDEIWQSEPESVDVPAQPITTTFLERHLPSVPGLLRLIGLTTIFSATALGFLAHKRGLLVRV
Description: Inhibitory concentration for human liver monoamine oxidase B.

The target of data set [6] is T2, Amine oxidase [flavin-containing] A (Homo sapiens, UniProt P21397).
T2 sequence (P21397 whole entry): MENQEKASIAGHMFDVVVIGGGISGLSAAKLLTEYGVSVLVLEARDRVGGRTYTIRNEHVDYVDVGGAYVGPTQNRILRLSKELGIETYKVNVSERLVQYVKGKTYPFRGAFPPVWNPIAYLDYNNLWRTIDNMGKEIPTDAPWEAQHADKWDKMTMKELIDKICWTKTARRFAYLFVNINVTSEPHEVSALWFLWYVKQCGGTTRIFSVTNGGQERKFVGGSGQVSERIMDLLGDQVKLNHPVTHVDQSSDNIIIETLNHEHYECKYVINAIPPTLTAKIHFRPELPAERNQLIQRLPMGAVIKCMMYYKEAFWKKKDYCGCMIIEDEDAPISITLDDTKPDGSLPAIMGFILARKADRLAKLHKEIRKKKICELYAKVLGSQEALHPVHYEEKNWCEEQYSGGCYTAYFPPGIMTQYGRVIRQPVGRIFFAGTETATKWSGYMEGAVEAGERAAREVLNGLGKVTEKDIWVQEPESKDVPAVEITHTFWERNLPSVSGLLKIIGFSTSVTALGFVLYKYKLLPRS
Description: Inhibitory concentration for human liver monoamine oxidase A.

A short description of data set [7]: Inhibition concentration against tyramine oxidase of Arthrobacter spp.; Partially irreversible inhibition.

One may read the IC50 as the concentration that inhibits the measured activity by half. Read a low IC50 as greater potency. One may read the pKa as the pH at which an ionisable group is half protonated. As for `Cc1ccc([C@@]2(F)C[C@@H]2N)cc1`, the IC50 in data set [1] amounted to 51 µM. Besides, the pKa in data set [2] (read-out: pKa) worked out at 7.04.

In data set [3], `NC1CC1c1ccccc1` (stereo not drawn) registered an IC50 of 33 µM. In addition, the pKa in data set [2] (read-out: pKa) is 8.5.

In data set [4], `N[C@@H]1C[C@]1(F)c1ccc(F)cc1` (relative stereo) returned a 50% inhibitory concentration (IC50) of 8.1 µM. Besides, the pKa in data set [2] (read-out: pKa) turned out to be 7.31.

For the compound `Cc1ccc([C@@]2(F)C[C@H]2N)cc1` (relative stereo), the values for the half-inhibitory concentration (IC50) in data set [5], in data set [6] and in data set [4] were 6.7 µM, 6.7 µM and 0.39 µM, respectively. Besides, the pKa in data set [2] (read-out: pKa) was 7.41.

Turning to `N[C@@H]1C[C@]1(F)c1ccccc1` (relative stereo), in data set [2] (read-out: pKa), the pKa was found to be 6.98. This compound yielded an IC50 in data set [7] of 190 µM.

In turn, `N[C@H]1C[C@]1(F)c1ccccc1` (relative stereo) yielded an IC50 in data set [4] of 3.6 µM. In addition, the pKa in data set [2] (read-out: pKa) was 7.35.

On to `N[C@H]1C[C@]1(F)c1ccc(F)cc1` (relative stereo), for which, in data set [2] (read-out: pKa), the pKa was 6.88. The compound also gave a 50% inhibitory concentration (IC50) in data set [7] of 75 µM.

The compound `N[C@@H]1C[C@H]1c1ccccc1` (relative stereo) [TRANYLCYPROMINE HYDROCHLORIDE] registered a concentration for half-maximal inhibition (IC50) in data set [4] of 35 µM. In addition, in data set [2] (read-out: pKa), the pKa was found to be 8.47.

Regarding `Cl.NC1CC1(F)c1ccc(Cl)cc1` (stereo in doubt), the pKa in data set [2] is 6.81. The compound further yielded an IC50 in data set [7] of 89 µM.

The compound `NC1CC1(F)c1ccc(Cl)cc1` (trans isomer) showed an IC50 in data set [4] of 3.7 µM. Moreover, the pKa in data set [2] (read-out: pKa) was 7.19.

`NNC(N)=O` [HYDRAZINECARBOXAMIDE] had a half-inhibitory concentration (IC50) in data set [6] of 6.7 µM.
